Measured values published in PMC9434060 (Heliyon, 2022).

Columns and labels:
His6 XCGL-1 = His6 XCGL-1 (Xenopus laevis, UniProt Q91719); assay: Inhibition of His6 XCGL-1 hemagglutination by carbohydrates; assay type: cell-based; conditions: pig red blood cells, 25 nM XCGL-1
Method in brief: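 Fresh pig blood collected into sodium citrate tubes. Red cells washed in 20 mM HEPES pH 7.5, 150 mM NaCl, 10 mM CaCl2 and used as a 2.5% suspension. Incubated with 25 nM lectin plus carbohydrate at various concentrations in a Terasaki plate. Agglutination photographed after 1 h. MIC is the minimum carbohydrate concentration inhibiting agglutination.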

His6 XCGL-1 CRD = assay: Inhibition of His6 XCGL-1 CRD hemagglutination by carbohydrates; assay type: cell-based, Xenopus laevis; conditions: pig red blood cells, 25 nM XCGL-1
Refolded XCGL-1 CRD = assay: Inhibition of refolded XCGL-1 CRD hemagglutination by carbohydrates; assay type: cell-based, Xenopus laevis; conditions: pig red blood cells; for concentration at which inhibition of hemagglutination was observed: 25 nM XCGL-1; for inhibition of hemagglutination at 25 mM: 25 nM XCGL-1, carbohydrate 25 mM
XCGL-1 [1] = assay: Competitive elution of XCGL-1 from lactose resin; set-up: species or system Xenopus laevis; conditions: carbohydrate 6.5 mM in binding buffer, western blot
Method in brief: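 Lactose-agarose resin (250 μL) settled in a spin column and washed three times with binding buffer (20 mM HEPES pH 7.5, 150 mM NaCl, 10 mM CaCl2). Protein (250 μL, 0.1 μM) bound for 5 min, then washed three times. Elution with each carbohydrate at 6.5 mM in binding buffer; eluates analysed by western blot.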

XCGL-1 [2] = assay: Inhibition of XCGL-1 hemagglutination; assay type: cell-based, Xenopus laevis; conditions: pig red blood cells; for inhibition of hemagglutination by carbohydrates: 25 nM XCGL-1; for inhibition of agglutination: 50 nM XCGL-1, millimolar concentrations
Method in brief: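 Citrated fresh pig red cells, washed in 20 mM HEPES pH 7.5, 150 mM NaCl, 10 mM CaCl2, used as a 2.5% suspension in a Terasaki plate. Two set-ups: carbohydrates at various concentrations with 25 nM lectin; EDTA or galactose at millimolar concentrations with 50 nM lectin. Plates photographed after 1 h.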

Sequence of His6 XCGL-1 (Q91719 18-313): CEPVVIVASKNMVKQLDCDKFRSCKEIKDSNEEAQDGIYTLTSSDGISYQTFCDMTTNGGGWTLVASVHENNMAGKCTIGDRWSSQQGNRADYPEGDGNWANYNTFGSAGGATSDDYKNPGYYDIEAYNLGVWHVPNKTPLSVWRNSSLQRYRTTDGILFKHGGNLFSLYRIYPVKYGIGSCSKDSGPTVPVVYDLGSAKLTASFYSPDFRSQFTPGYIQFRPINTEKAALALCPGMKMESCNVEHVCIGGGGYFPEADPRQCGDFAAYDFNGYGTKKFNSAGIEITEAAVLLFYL

Compound	minimum inhibitory concentration (MIC) of hemagglutination (His6 XCGL-1) [mM]	minimum inhibitory concentration (MIC) of hemagglutination (His6 XCGL-1 CRD) [mM]	competitive elution of XCGL-1 bound to lactose resin (XCGL-1 [1])	inhibition of hemagglutination by carbohydrates (XCGL-1 [2])	also measured
OC[C@H]1O[C@@H](O[C@H]2[C@H](O)[C@@H](O)[C@H](O)O[C@@H]2CO)[C@H](O)[C@@H](O)[C@H]1O [lactose, β-D-Gal-(1→4)-D-Glc]	15	10	able to elute XCGL-1 competitively		concentration at which inhibition of hemagglutination was observed (Refolded XCGL-1 CRD): > 20 mM
CC(=O)N[C@@H]1[C@@H](O)[C@H](O)[C@@H](CO)O[C@H]1O [N-acetylglucosamine, N-acetyl-D-glucosamine]				could not inhibit hemagglutination	
CC(=O)N[C@H]1C(O)O[C@H](CO)[C@H](O)[C@@H]1O (stereo partly drawn) [N-acetylgalactosamine, N-acetyl-D-galactosamine]				could not inhibit hemagglutination	
OC[C@H]1OC(O)[C@H](O)[C@@H](O)[C@@H]1O (some centres unmarked) [glucose]				could not inhibit hemagglutination	
O=C(O)CN(CCN(CC(=O)O)CC(=O)O)CC(=O)O [EDTA]					inhibition of agglutination (XCGL-1 [2]): inhibited
OC[C@H]1O[C@H](OCC2O[C@@H](O)[C@H](O)[C@@H](O)[C@@H]2O)[C@H](O)[C@@H](O)[C@H]1O (stereo partly drawn) [melibiose, α-D-Gal-(1→6)-D-Glc]	15	10	able to elute XCGL-1 competitively		concentration at which inhibition of hemagglutination was observed (Refolded XCGL-1 CRD): > 20 mM
C[C@H](O)[C@@H](O)[C@@H](O)[C@H](O)C=O [fucose, L-fucose]				could not inhibit hemagglutination	
O=C[C@H](O)[C@@H](O)[C@@H](O)[C@H](O)CO [galactose, D-galactose]	15	10	able to elute XCGL-1 competitively		inhibition of hemagglutination at 25 mM (Refolded XCGL-1 CRD): not efficient at inhibiting hemagglutination; inhibition of agglutination (XCGL-1 [2]): inhibited
CC(=O)N[C@H]1C(O)O[C@H](CO)[C@H](O)[C@@H]1O[C@H]1O[C@H](CO)[C@H](O)[C@H](O)[C@H]1O (stereo partly drawn) [α-D-Gal-(1→3)-D-GalNAc]	5	2.5	able to elute XCGL-1 competitively		inhibition of hemagglutination at 25 mM (Refolded XCGL-1 CRD): no inhibition
OC[C@H]1OC(O)[C@@H](O)[C@@H](O)[C@@H]1O (stereo partly drawn) [mannose, D-mannose]				could not inhibit hemagglutination	
